Data as given in ChEMBL document CHEMBL1275590, “Novel arylimidamides for treatment of visceral leishmaniasis” (Antimicrob Agents Chemother, 2010).

Experiments:
[1] = Half life in human liver microsome by HPLC-MS/MS analysis in presence of 10 uM NADPH; format: ADME; settings: liver microsomes
How it was run: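 Pooled liver microsomes (human, mouse, rat) with NADPH. Substrate added from DMSO to final 0.1, 1.0 or 10 μM, with 0.5% (vol/vol) organic solvent. Incubated at 37°C for up to 60 min. Stopped with 2 volumes of 7:1 methanol-water containing 0.1% TFA and 30 nM internal standard, then centrifuged. Remaining substrate was measured by HPLC-MS/MS, and t1/2 was obtained by one-phase exponential decay fit (t1/2 = 0.693/k).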

[2] = AUC (0 to infinity) in Swiss Webster mouse at 1 mg/kg, iv by HPLC-MS/MS analysis; format: ADME, organism-based; parameters: time infinity, dose 1 mg/kg, route intravenous; settings: plasma
How it was run: (§1)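 Male Swiss Webster mice, n = 3 per time point. For i.v., the compound was dissolved in sterile water, diluted 1:1 with 2× saline, and given as a tail-vein bolus over ~10–20 s. For p.o., it was given by gavage in sterile water. Dose volume was 5 ml/kg. Terminal plasma was taken from 5 min to 72 h and measured by HPLC-MS/MS (calibration 2.5–10,000 nM). Parameters came from noncompartmental analysis.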

Mus musculus [3] = assay: Hepatotoxicity in BALB/c mouse assessed as AST level in serum at 20 mg/kg/day, iv administered for five days (Rvb= 65 U/L); format: toxicity, organism-based; parameters: route intravenous; settings: in vivo
Leishmania donovani [4] = assay: Antileishmanial activity against intracellular Leishmania donovani LV82 amastigotes infected in CD-1 mouse peritoneal macrophage; format: functional, organism-based
How it was run: (§2)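 CD-1 mouse peritoneal macrophages, 5 × 10^4 cells/well in RPMI 1640 + 10% heat-inactivated FBS, adhered overnight. Infected overnight with stationary-phase LV82 promastigotes (5:1 parasite:macrophage), 37°C, 5% CO2. Medium then replaced with compound or vehicle for 72 h at 37°C. Methanol-fixed, Giemsa-stained; % infected macrophages counted at ×1,000. IC50 by four-parameter logistic nonlinear regression.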

Mus musculus [5] = assay: Hepatotoxicity in BALB/c mouse assessed as alkaline phosphatase level in serum at 20 mg/kg/day, iv administered for five days (Rvb= 134 U/L); format: toxicity, organism-based; parameters: route intravenous; settings: in vivo
Mus musculus [6] = assay: Hepatotoxicity in BALB/c mouse assessed as ALT level in serum at 50 mg/kg/day, po administered for five days (Rvb= 36 U/L); format: toxicity, organism-based; parameters: route oral; settings: in vivo
Leishmania donovani [7] = assay: Antileishmanial activity against Leishmania donovani axenic amastigotes; format: functional, organism-based
[8] = Half life in golden Syrian hamster liver microsome by HPLC-MS/MS analysis in presence of 1 uM NADPH; format: ADME, Mesocricetus auratus; settings: liver microsomes
How it was run: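 Pooled liver microsomes with NADPH. Substrate at final 0.1, 1.0 and 10 μM with 0.5% DMSO, incubated up to 60 min at 37°C. Reactions were stopped with 7:1 methanol-water containing 0.1% TFA and 30 nM internal standard. Remaining substrate was measured by HPLC-MS/MS, and t1/2 came from a one-phase exponential decay fit.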

Mus musculus [9] = assay: Hepatotoxicity in BALB/c mouse assessed as alkaline phosphatase level in serum at 5 mg/kg/day, iv administered for five days (Rvb= 134 U/L); format: toxicity, organism-based; parameters: route intravenous; settings: in vivo
Mus musculus [10] = assay: Renal toxicity in BALB/c mouse assessed as blood urea nitrogen level in serum at 50 mg/kg/day, po administered for five days (Rvb= 29 mg/dl); format: organism-based; parameters: route oral; settings: in vivo
How it was run: (§3)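 Female BALB/c mice (n = 5 per dose), dosed once daily for 5 consecutive days p.o. (20 ml/kg) or i.v. (10 ml/kg) with compound in sterile water, prepared fresh daily under yellow light. Vehicle controls n = 5 per route. Clinical observations, body weights, serum chemistry and hematology on day 6 before necropsy; histopathology of formalin-fixed tissues. Chemistry analysed by one-way ANOVA with Dunnett's posttest.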

[11] = Cmax in Swiss Webster mouse at 1 mg/kg, iv by HPLC-MS/MS analysis; format: ADME, organism-based; parameters: dose 1 mg/kg, route intravenous; settings: in vivo; how it was run: as §1
Leishmania amazonensis = assay: Antileishmanial activity against intracellular Leishmania amazonensis amastigotes; format: functional, organism-based
Mus musculus [12] = assay: Toxicity in BALB/c mouse assessed as occurrence of tremor at 30 mg/kg, iv; format: organism-based; parameters: dose 30 mg/kg, route intravenous; settings: in vivo
How it was run: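 Single-dose escalation: female BALB/c mice (n = 1 per dose level) given one i.v. dose in sterile water (10 ml/kg), 5–50 mg/kg, observed for 2 days.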

[13] = Half life in Swiss Webster mouse at 16.5 mg/kg, po by HPLC-MS/MS analysis; format: ADME, organism-based; parameters: dose 16.5 mg/kg, route oral; settings: in vivo; how it was run: as §1
Leishmania donovani [14] = assay: Antileishmanial activity against intracellular Leishmania donovani LV82 amastigotes; format: functional, organism-based; how it was run: as §2
[15] = Cmax in Swiss Webster mouse at 131 mg/kg, po by HPLC-MS/MS analysis; format: ADME, organism-based; parameters: dose 131 mg/kg, route oral; settings: in vivo; how it was run: as §1
Mus musculus [16] = assay: Renal toxicity in BALB/c mouse assessed as phosphorus level in serum at 5 mg/kg/day, iv administered for five days (Rvb= 6.1 mg/dl); format: organism-based; parameters: route intravenous; settings: in vivo; how it was run: as §3
Mus musculus [17] = assay: Hepatotoxicity in BALB/c mouse assessed as AST level in serum at 25 mg/kg/day, po administered for five days (Rvb= 70 U/L); format: toxicity, organism-based; parameters: route oral; settings: in vivo
Mus musculus [18] = assay: Hepatotoxicity in BALB/c mouse assessed as phosphorus level in serum at 25 mg/kg/day, po administered for five days (Rvb= 5.3 mg/dl); format: toxicity, organism-based; parameters: route oral; settings: in vivo
[19] = Half life in Swiss Webster mouse at 70 mg/kg, po by HPLC-MS/MS analysis; format: ADME, organism-based; parameters: dose 70 mg/kg, route oral; settings: in vivo; how it was run: as §1
[20] = Induction of mutagenicity in Salmonella serovar Typhimurium TA 100 assessed as number of revertant colonies at 5 ug by Ames assay in presence of Aroclor 1254-induced rat liver S9 metabolic activation system; format: toxicity, subcellular, Salmonella enterica subsp. enterica serovar Typhimurium
How it was run: (§4)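 Ames plate incorporation with S. Typhimurium TA98 and TA100, with or without Aroclor 1254-induced rat liver S9 (10% vol/vol). Compound was dissolved in sterile water and serially diluted to 1–500 μg/plate. Positive controls were 2-nitrofluorene and sodium azide without S9, and 2-aminoanthracene with S9; sterile water and DMSO served as vehicles. Revertant colonies and background lawn were scored. A mutagen was defined as a mean revertant count at least 2-fold over solvent control. Single experiment.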

Leishmania donovani [21] = assay: Antileishmanial activity against Leishmania donovani WR378 infected in golden Syrian hamster assessed as reduction in spleen parasitemia at 100 mg/kg/day, po administered for five days; format: functional; settings: 120 h
How it was run: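 11-day golden hamster VL model adapted from an 8-day method, using L. donovani WR378 metacyclic promastigotes. Dosing was oral, once daily for 5 days. Animals were euthanized on day 11 post-infection. Liver, spleen and femoral bone marrow (flushed with Schneider's medium) were harvested.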

[22] = Induction of mutagenicity in Salmonella serovar Typhimurium TA 100 assessed as number of revertant colonies at 50 ug by Ames assay in presence of Aroclor 1254-induced rat liver S9 metabolic activation system; format: toxicity, subcellular, Salmonella enterica subsp. enterica serovar Typhimurium; how it was run: as §4
[23] = AUC (0 to infinity) in Swiss Webster mouse at 5 mg/kg, iv by HPLC-MS/MS analysis; format: ADME, organism-based; parameters: time infinity, dose 5 mg/kg, route intravenous; settings: plasma; how it was run: as §1
[24] = Cmax in Swiss Webster mouse at 5 mg/kg, iv by HPLC-MS/MS analysis; format: ADME, organism-based; parameters: dose 5 mg/kg, route intravenous; settings: in vivo; how it was run: as §1
Leishmania donovani [25] = assay: Antileishmanial activity against Leishmania donovani promastigotes in BALB/c mouse assessed as inhibition of liver parasitemia at 100 mg/kg/day, po administered for five days; format: functional; parameters: scale not given: the % may be the effect or the level left
How it was run: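 Murine VL model in L. donovani-infected mice. Compounds were dissolved in water and given i.p. or p.o. once daily for 5 days (4 days for one i.p. regimen). Liver parasitemia was compared with untreated controls by unpaired Student's t test, P ≤ 0.05.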

Compound | half-life [1] [h] | AUC(0-inf) [2] [µM·h] | Activity (Mus musculus [3]) [U/L] | IC50 (Leishmania donovani [4]) [nM] | Activity (Mus musculus [5]) [U/L] | Activity (Mus musculus [6]) [U/L] | IC50 (Leishmania donovani [7]) [nM] | half-life [8] [h] | Activity (Mus musculus [9]) [U/L] | Activity (Mus musculus [10]) [mg/dL] | Cmax [11] [nM] | IC50 (Leishmania amazonensis) [nM] | IC50 (Leishmania donovani [14]) [nM] | Activity (Mus musculus [16]) [mg/dL] | Activity (Mus musculus [17]) [U/L] | Activity (Mus musculus [18]) [mg/dL] | also measured
CCOc1cc(NC(=N)c2ccccn2)ccc1-c1ccc(-c2ccc(NC(=N)c3ccccn3)cc2OCC)o1 | > 2 | 0.56 | 89 | 4500 | 107 | 34 | 500 | > 2 | 113 | 27 | 370 | 120 | 18 | 7.1 | 67 | 6.9 | Activity (Mus musculus [12]): Toxic; half-life [13]: 24 h; Cmax [15]: 1680 nM
CC(C)Oc1cc(NC(=N)c2ccccn2)ccc1-c1ccc(-c2ccc(NC(=N)c3ccccn3)cc2OC(C)C)o1 | > 2 | 2.53 | 76 | 2800 | 104 | 45 | 500 | > 2 | 103 | 25 | 1090 | 87 | 36 | 7 | 75 | 7 | half-life [19]: 48 h; Activity [20]: 154; inhibition in vivo at 100 mg/kg/day (Leishmania donovani [21]): 79%; Activity [22]: 135; AUC(0-inf) [23]: 9.53 µM·h; Cmax [24]: 10400 nM; Activity (Leishmania donovani [25]): 71%
